Source: ChEMBL document CHEMBL1128256, “Synthesis, biological evaluation, and structure analysis of a series of new 1,5-anhydrohexitol nucleosides” (J Med Chem, 1995)
Values after ≈ are worked out from the molar mass of the structure shown.

Columns and labels:
E6SM [1] = assay: Tested for the minimum inhibitory concentration required to reduce herpes simplex virus type 2 (HSV-2) strain 196 induced cytopathogenicity by 50%.; assay type: functional; settings: Homo sapiens
Method in brief: (§1)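 Inhibition of virus-induced cytopathogenicity in human embryonic skin-muscle (E6SM) fibroblasts seeded in 96-well trays. Viruses were HSV-1 (KOS, F, McIntyre), TK- HSV-1 B2006, TK-/TK+ HSV-1 clinical isolate VMW-1837 and HSV-2 (G, 196, Lyons). […] MCC is the lowest concentration giving microscopically detectable alteration of normal cell morphology; highest concentration tested was 400 µg/mL.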

E6SM [2] = assay: Tested for the minimum inhibitory concentration required to reduce herpes simplex virus type 2 (HSV-2) strain G induced cytopathogenicity by 50%.; assay type: functional; settings: Homo sapiens; method in brief: as §1
E6SM [3] = assay: Tested for the minimum inhibitory concentration required to reduce herpes simplex virus type 2 (HSV-2) strain Lyons induced cytopathogenicity by 50%.; assay type: functional; settings: Homo sapiens; method in brief: as §1
E6SM [4] = assay: Tested for the minimum inhibitory concentration required to reduce herpes simplex virus type 1 (HSV-1) strain F induced cytopathogenicity by 50%.; assay type: functional; settings: Homo sapiens; method in brief: as §1
E6SM [5] = assay: Tested for the minimum inhibitory concentration required to reduce herpes simplex virus type 1 (HSV-1) strain KOS induced cytopathogenicity by 50%.; assay type: functional; settings: Homo sapiens; method in brief: as §1
E6SM [6] = assay: Tested for the minimum inhibitory concentration required to reduce herpes simplex virus type 1 (HSV-1) strain McIntyre induced cytopathogenicity by 50%.; assay type: functional; settings: Homo sapiens; method in brief: as §1
E6SM [7] = assay: Tested for the minimum inhibitory concentration required to reduce vaccinia virus(VV) induced cytopathogenicity by 50%.; assay type: functional; settings: Homo sapiens
E6SM [8] = assay: Tested for the minimum inhibitory concentration required to reduce vesicular stomatitis virus(VSV) induced cytopathogenicity by 50%; assay type: functional; settings: Homo sapiens
E6SM [9] = assay: Tested for the minimum inhibitory concentration required to reduce herpes simplex virus type 1 (TK- / TK+ HSV-1) strain VMW-1837 induced cytopathogenicity by 50%.; assay type: functional; settings: Homo sapiens; method in brief: as §1
E6SM [10] = assay: Tested for the minimum cytotoxic concentration required to cause a microscopically detectable alteration of normal cell morphology in human embryonic skin muscle (E6SM) fibroblast cell cultures.; assay type: functional; method in brief: as §1
E6SM [11] = assay: Tested for the minimum inhibitory concentration required to reduce thymidine kinase deficient herpes simplex virus type 1 (TK- HSV-1) strain B2006 induced cytopathogenicity by 50%.; assay type: functional; settings: Homo sapiens; method in brief: as §1
HEL [12] = assay: Tested for the cytotoxic concentration, required to reduce cell growth by 50% in human embryonic lung (HEL) cells.; assay type: functional
Method in brief: (§2)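 Virus plaque formation assay in human embryonic lung (HEL) cells seeded in 96-well trays. Targets were TK+ VZV (Oka, YS), TK- VZV (07/1, YS/R) and CMV (AD169, Davis). Value is the concentration that reduces plaque number by 50%. Cytotoxicity in HEL cells was taken as the concentration that reduces cell growth by 50%.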

HEL [13] = assay: Tested for the inhibitory concentration required to reduce TK+ Varicella-Zoster virus (TK+ VZV) strain OKA plaque formation by 50%.; assay type: functional, cell-based; settings: Homo sapiens
HEL [14] = assay: Tested for the inhibitory concentration required to reduce TK+ Varicella-Zoster virus (TK+ VZV) strain YS plaque formation by 50%; assay type: functional, cell-based; settings: Homo sapiens
HEL [15] = assay: Tested for the inhibitory concentration required to reduce cytomegalovirus (CMV) strain AD-169 plaque formation by 50%.; assay type: functional, cell-based; settings: Homo sapiens; method in brief: as §2
HEL [16] = assay: Tested for the inhibitory concentration required to reduce cytomegalovirus (CMV) strain Davis plaque formation by 50%.; assay type: functional, cell-based; settings: Homo sapiens; method in brief: as §2
HEL [17] = assay: Tested for the inhibitory concentration required to reduce thymidine kinase deficient Varicella-Zoster virus (TK- VZV) strain YS/R plaque formation by 50%.; assay type: functional, cell-based; settings: Homo sapiens
E6SM [18] = assay: Tested for the minimum inhibitory concentration required to reduce thymidine kinase deficient herpes simplex virus type 1 (TK- / TK+ HSV-1) strain VMW-1837 induced cytopathogenicity by 50%.; assay type: functional; settings: Homo sapiens; method in brief: as §1
HEL [19] = assay: Tested for the inhibitory concentration required to reduce thymidine kinase deficient Varicella-Zoster virus (TK- VZV) strain 07/1 plaque formation by 50%.; assay type: functional, cell-based; settings: Homo sapiens
HEL [20] = assay: Tested for the inhibitory concentration required to reduce thymidine kinase plus Varicella-Zoster virus (TKplus VZV) strain OKA plaque formation by 50%.; assay type: functional, cell-based; settings: Homo sapiens; method in brief: as §2

SMILES	MIC (E6SM [1]) [µg/mL]	MIC (E6SM [2]) [µg/mL]	MIC (E6SM [3]) [µg/mL]	MIC (E6SM [4]) [µg/mL]	MIC (E6SM [5]) [µg/mL]	MIC (E6SM [6]) [µg/mL]	MIC (E6SM [7]) [µg/mL]	MIC (E6SM [8]) [µg/mL]	MIC (E6SM [9]) [µg/mL]	MCC (E6SM [10]) [µg/mL]	MIC (E6SM [11]) [µg/mL]	CC50 (HEL [12]) [µg/mL]	IC50 (HEL [13]) [µg/mL]	IC50 (HEL [14]) [µg/mL]	IC50 (HEL [15]) [µg/mL]	IC50 (HEL [16]) [µg/mL]	IC50 (HEL [17]) [µg/mL]	MIC (E6SM [18]) [µg/mL]	IC50 (HEL [19]) [µg/mL]	IC50 (HEL [20]) [µg/mL]
Nc1nc(=O)n(C2COC(CO)C(O)C2)cc1I (centres undefined)	20 (≈ 54.5 µM)	7 (≈ 19.1 µM)	20 (≈ 54.5 µM)	0.7 (≈ 1.91 µM)	2 (≈ 5.45 µM)	2 (≈ 5.45 µM)	150 (≈ 409 µM)	> 400	70 (≈ 191 µM)	> 400	300 (≈ 817 µM)	> 50	> 40	> 40	> 40	> 40	7.6 (≈ 20.7 µM)	–	–	–
Nc1nc(=O)n(C2COC(CO)C(O)C2)cc1F (centres undefined)	–	2 (≈ 7.71 µM)	–	–	0.2 (≈ 0.771 µM)	–	0.2 (≈ 0.771 µM)	> 200	–	> 400	0.07 (≈ 0.27 µM)	2 (≈ 7.71 µM)	–	3.5 (≈ 13.5 µM)	0.9 (≈ 3.47 µM)	0.5 (≈ 1.93 µM)	7 (≈ 27 µM)	2 (≈ 7.71 µM)	5 (≈ 19.3 µM)	2.9
O=c1[nH]c(=O)n(C2COC(CO)C(O)C2)cc1/C=C/Br (centres undefined)	70 (≈ 202 µM)	150 (≈ 432 µM)	70 (≈ 202 µM)	2 (≈ 5.76 µM)	0.4 (≈ 1.15 µM)	0.4 (≈ 1.15 µM)	–	–	70 (≈ 202 µM)	> 400	> 100	50 (≈ 144 µM)	1.4 (≈ 4.03 µM)	1.4 (≈ 4.03 µM)	> 10	23 (≈ 66.3 µM)	40 (≈ 115 µM)	–	20 (≈ 57.6 µM)	–
Nc1nc(=O)n(C2COC(CO)C(O)C2)cc1Cl (centres undefined)	300 (≈ 1090 µM)	300 (≈ 1090 µM)	300 (≈ 1090 µM)	150 (≈ 544 µM)	300 (≈ 1090 µM)	300 (≈ 1090 µM)	–	–	300 (≈ 1090 µM)	> 400	> 400	> 50	40 (≈ 145 µM)	> 40	> 40	> 40	> 40	–	> 40	–
Nc1ncnc2c1ncn2C[C@@H](CO)OCP(=O)(O)O	0.07 (≈ 0.231 µM)	0.02 (≈ 0.066 µM)	0.1 (≈ 0.33 µM)	0.2 (≈ 0.66 µM)	0.2 (≈ 0.66 µM)	2 (≈ 6.6 µM)	0.7 (≈ 2.31 µM)	> 400	1 (≈ 3.3 µM)	> 400	1 (≈ 3.3 µM)	–	–	–	–	–	–	–	–	–
